From paper PMC5432128 (Environment international, 2017)
≈ marks a conversion by molar mass, not a printed value. Where “and” joins values, the source holds several entries; their conditions need not be identical. Identical values can stand only once. Like-named read-outs stand apart in the source and are kept apart here.

Tests used:
[1] = cited from earlier work; for recovery of radioactivity in the urine: rats, ref Powles et al. 1992
[2] = test system: second instar larvae of S. frugiperda; experiment: Insect bioassay, diet surface contamination method; assay type: in vivo; conditions: for mortality / insecticidal activity: 2nd instar larvae, doses as high as 100 μg/mL (24-fold higher than fipronil LC50)
[3] = target: α1β3γ2L GABAA receptors (Homo sapiens, UniProt P14867+P18507+P28472); assay type: cell-based; conditions: for EC50: 25 μM GABA, -80 mV
[4] = LC-MS/MS Method 1; assay type: in vivo, rat; conditions: for concentration at 2 weeks: Conc sulfone, LOQ 1.5 ng/mL
Procedure, shortened: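 Rats received fipronil in diet at 5 or 10 mg/kg daily, for 14 days or one day. Urine was hydrolysed overnight at 37°C with β-glucuronidase/sulfatase in methanol/ammonium acetate pH 5.5. Urine (40 μL) was spiked with CUDA internal standard and centrifugally filtered at 20,000 g. Analysis used UPLC on C18 at 40°C with a water/acetonitrile 0.1% acetic acid gradient at 0.4 mL/min and […] ESI tandem MS.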

[5] = LC/MS/MS Method 2; assay type: in vivo; conditions: EPA group, this study; for Conc sulfone, LOQ 10 ng/mL: rat urine; for concentration at 2 weeks: rat, urine, oral, Conc sulfone, LOQ 10 ng/mL
Procedure, shortened: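 Urine came from fipronil-treated rats dosed at 5 or 10 mg/kg, single or repeated daily. Urine (100 μL) was precipitated with cold acetonitrile and centrifuged at 12,500 ×g for 8 min. Supernatant was mixed 1:1 with 10 mM ammonium acetate. HPLC used a C18 column at 30°C with 0.2 mM ammonium acetate methanol/acetonitrile phases, a 50–90% B gradient and flow of 0.4 rising to 0.75 mL/min, then MS/MS.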

[6] = urine of fipronil-treated rats; ref McMahen et al. 2015; cited from earlier work
[7] = in certain conditions; ref Gunasekara et al. 2007; cited from earlier work
[8] = test system: mice; conditions: 4.5 mg/kg body weight (bw)/day for 13 weeks; ref Hamernik 1998; cited from earlier work
[9] = test system: rats; conditions: in particular females; low doses (3.4 mg/kg bw); ref Hamernik 1998; cited from earlier work
[10] = test system: dogs; conditions: diet, up to 3 mg/kg bw/day; ref Hamernik 1998; Woodward 2012; cited from earlier work
[11] = test system: polyclonal antibodies 2265; experiment: Fipronil immunoassay cross-reactivity, serum 2265; assay type: binding; conditions: serum 2265, n=5; relative to fipronil
[12] = test system: polyclonal antibodies 2268; experiment: Fipronil immunoassay cross-reactivity, serum 2268; assay type: binding; conditions: serum 2268, n=4; relative to fipronil
[13] = inhibitory effective concentration (EC50) on GABA-induced Cl- currents, pre-application at least 3 min, mean ± S.D.

α1β3γ2L GABAA receptors, sequence (P14867 28-456): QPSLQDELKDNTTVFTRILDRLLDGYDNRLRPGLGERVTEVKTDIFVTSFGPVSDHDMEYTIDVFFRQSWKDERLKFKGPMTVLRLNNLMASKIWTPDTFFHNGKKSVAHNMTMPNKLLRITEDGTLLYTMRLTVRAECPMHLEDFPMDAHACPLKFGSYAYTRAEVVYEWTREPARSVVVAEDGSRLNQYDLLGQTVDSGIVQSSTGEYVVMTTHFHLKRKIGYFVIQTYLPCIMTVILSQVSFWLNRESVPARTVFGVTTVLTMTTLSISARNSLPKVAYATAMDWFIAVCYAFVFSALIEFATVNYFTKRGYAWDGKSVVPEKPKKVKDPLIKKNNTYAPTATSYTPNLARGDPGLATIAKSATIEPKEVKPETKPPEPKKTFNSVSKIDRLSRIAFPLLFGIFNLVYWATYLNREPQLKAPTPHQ
α1β3γ2L GABAA receptors, sequence (P28472 26-473): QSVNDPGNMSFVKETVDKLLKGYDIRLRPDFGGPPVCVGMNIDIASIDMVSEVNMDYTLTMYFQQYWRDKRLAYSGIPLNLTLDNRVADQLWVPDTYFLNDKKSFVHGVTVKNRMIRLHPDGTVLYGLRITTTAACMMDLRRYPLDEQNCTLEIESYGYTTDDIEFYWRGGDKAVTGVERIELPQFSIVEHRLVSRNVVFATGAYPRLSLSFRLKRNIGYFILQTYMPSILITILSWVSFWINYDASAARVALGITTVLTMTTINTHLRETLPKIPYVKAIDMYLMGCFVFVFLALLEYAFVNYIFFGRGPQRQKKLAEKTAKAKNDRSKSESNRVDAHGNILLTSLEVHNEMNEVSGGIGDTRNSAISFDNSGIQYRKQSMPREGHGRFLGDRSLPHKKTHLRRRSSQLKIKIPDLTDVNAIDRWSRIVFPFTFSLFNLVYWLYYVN
α1β3γ2L GABAA receptors, sequence (P18507 40-475): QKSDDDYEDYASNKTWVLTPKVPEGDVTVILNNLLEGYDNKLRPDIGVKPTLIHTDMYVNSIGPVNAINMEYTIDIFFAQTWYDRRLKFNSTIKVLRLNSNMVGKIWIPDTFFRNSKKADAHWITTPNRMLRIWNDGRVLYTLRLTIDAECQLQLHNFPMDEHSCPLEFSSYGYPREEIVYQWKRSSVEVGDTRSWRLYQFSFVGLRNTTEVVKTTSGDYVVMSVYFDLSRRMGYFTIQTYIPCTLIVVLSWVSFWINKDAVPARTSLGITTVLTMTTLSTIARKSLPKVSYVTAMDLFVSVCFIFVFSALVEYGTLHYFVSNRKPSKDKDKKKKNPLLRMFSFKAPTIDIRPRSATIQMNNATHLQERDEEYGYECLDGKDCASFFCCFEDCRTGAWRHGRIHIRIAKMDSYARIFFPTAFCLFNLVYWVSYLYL

N#Cc1nn(-c2c(Cl)cc(C(F)(F)F)cc2Cl)c(N)c1[S+]([O-])C(F)(F)F (stereo not drawn) [^14C-fipronil]
recovery of radioactivity in the urine ([1]; repeated dosing over 14 days): 14–16%
recovery of radioactivity in the urine ([1]; single dose at 4 mg/kg): 5.6%
recovery of radioactivity in the urine ([1]; single high dose (150 mg/kg)): 22–30%

COC(=N)c1cc(N)n(-c2c(Cl)cc(C(F)(F)F)cc2Cl)n1 [fipronil desulfinyl imidate, methyl 5-amino-1-(2,6-dichloro-4-(trifluoromethyl)phenyl)-1H-pyrazole-3-carbimidate]
mortality / insecticidal activity [2]: did not show any mortality
mortality / insecticidal activity ([2]; listed as imidate derivative): did not show any insecticidal activity
activity on GABAA α1β3γ2L receptor currents (in words) [3]: approximately as potent to fipronil
EC50 [3, 13]: 2.78 nM and 2.8 nM

N#Cc1nn(-c2c(Cl)cc(C(F)(F)F)cc2Cl)c(N)c1S(=O)(=O)C(F)(F)F [fipronil sulfone]
Conc sulfone, LOQ 1.5 ng/mL ([4]; rat urine, fipronil 5 mg/kg repeated, Method 1): 14 ng/mL
Conc sulfone, LOQ 1.5 ng/mL ([4]; rat urine, fipronil 5 mg/kg repeated, Method 1, listed as sulfone): 17 ng/mL and 14 ng/mL
detection in urine samples ([4]; rat urine, samples 42, 81 and 82): detected only in samples obtained from animals treated with fipronil repeatedly
concentration at 2 weeks ([4]; rat, urine, oral, 5 mg/kg, rat urine, fipronil 5 mg/kg repeated, Method 1): 17 ng/mL
concentration at 2 weeks ([4]; rat, urine, oral, 10 mg/kg, rat urine, fipronil 10 mg/kg repeated, Method 1): 19 ng/mL
concentration in urine samples ([4]; rats treated with fipronil, over all dose groups (abstract)): around 20 ng/mL
Conc sulfone, LOQ 10 ng/mL ([5]; fipronil 5 mg/kg repeated): 24 ng/mL
Conc sulfone, LOQ 10 ng/mL ([5]; fipronil 5 mg/kg single): < 10 ng/mL
Conc sulfone, LOQ 10 ng/mL ([5]; fipronil 10 mg/kg single): < 10 ng/mL
concentration at 2 weeks ([5]; 5 mg/kg, fipronil 5 mg/kg repeated): 26 ng/mL
concentration at 2 weeks ([5]; 10 mg/kg, fipronil 10 mg/kg repeated): 23 ng/mL
share among urinary metabolites ([1]; deconjugated and original rat urine, ref Powles et al. (1992)): minor constituent

N#Cc1nn(-c2c(Cl)cc(C(F)(F)F)cc2Cl)c(N)c1[S+]([O-])C(F)(F)F (stereo not drawn) [fipronil]
LC50 ([2]; Spodoptera frugiperda): 4.1 µg/mL (≈ 9.38 µM)
mortality at 100 µg/mL ([2]; Spodoptera frugiperda, 12 h): 100%
mortality at 50 µg/mL ([2]; Spodoptera frugiperda, 48 h): 100%
EC50 [3, 13]: 1.15 nM and 1.2 nM
free fipronil in urine samples [6]: no detectable amount
half-life (t1/2) in the environment [7]: over 100 days
bodyweight gain [8]: reduced bodyweight gains
liver weight [9]: significant increase in liver weight
other signs of toxicity observed [10]: convulsions, head nodding and muscles twitching
weight gain and neurological effects [10]: did not experience abnormal weight gain or severe neurological effects

N#Cc1nn(-c2c(Cl)cc(C(F)(F)F)cc2Cl)c(N)c1O [hydroxy-fipronil, 5-Amino-1-(2,6-dichloro-4-(trifluoromethyl)phenyl)-4-hydroxy-1H-pyrazole-3-carbonitrile]
Conc FipOH, LOQ 0.4 ng/mL ([4]; rat urine, fipronil 5 mg/kg single, Method 1, listed as FipOH): 23 ng/mL and 24 ng/mL
Conc FipOH, LOQ 0.4 ng/mL ([4]; rat urine, fipronil 10 mg/kg single, Method 1): 14 ng/mL
difference in metabolite concentration, two weeks treatment vs single treatment ([4]; rat urine, same doses 5 or 10 mg/kg): 80 to 700 times
concentration detected in the samples before and after enzymatic hydrolysis ([4]; rat urine, β-glucuronidase/sulfatase, table S4): did not change significantly
concentration at 14 days ([4]; rat, urine, oral, 10 mg/kg, Conc FipOH, LOQ 0.4 ng/mL, rat urine, fipronil 10 mg/kg repeated (14 days), Method 1): 10200 ng/mL
concentration in the urine ([4]; rats, single fipronil dose of 5 or 10 mg/kg): about 20 ng/mL
mortality / insecticidal activity [2]: did not show any mortality
activity on GABAA α1β3γ2L receptor currents (in words) [3]: did not have a significant inhibitory effect
EC50 ([3]; inhibitory EC50 on GABA-induced Cl- currents): ~1000 nM
EC50 [3, 13]: 1000 ± 341 nM
fold higher concentrations to elicit similar current inhibition ([3]; relative to fipronil and fipronil desulfinyl imidate): ≤ 1000 fold
Cross-reactivity (CR) [11]: 3.2%
Cross-reactivity (CR) [12]: 0.7%
